In ChEMBL document CHEMBL1129639, “Synthesis and cardiotonic activity of novel pyrimidine derivatives: crystallographic and quantum chemical studies” (J Med Chem, 1996):

Tests used:
[1] = target: T1, Adenosine receptor A1 (Cavia porcellus, UniProt P47745); test: Inhibition of [3H]-CHA binding to Adenosine A1 receptor in guinea pig heart
T1 sequence (P47745 whole entry): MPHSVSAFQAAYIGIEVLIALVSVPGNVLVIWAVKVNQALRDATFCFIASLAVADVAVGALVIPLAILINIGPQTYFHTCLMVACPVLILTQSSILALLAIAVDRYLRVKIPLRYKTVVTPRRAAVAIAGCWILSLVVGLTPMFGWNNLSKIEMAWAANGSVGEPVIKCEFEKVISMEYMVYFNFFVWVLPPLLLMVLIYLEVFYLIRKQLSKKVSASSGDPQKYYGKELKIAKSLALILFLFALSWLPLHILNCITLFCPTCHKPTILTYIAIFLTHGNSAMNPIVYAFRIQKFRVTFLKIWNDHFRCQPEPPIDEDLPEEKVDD
Summary of the method: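 Guinea pig heart membranes prepared in 50 mM Tris-HCl pH 7.4 and pretreated with adenosine deaminase 2 IU/mL for 30 min at 37 °C. Incubated with 1 nM [3H]CHA, membranes from 15 mg tissue, 120 min at 23 °C. Bound ligand separated by GF/B filtration; nonspecific binding defined with (R)-PIA. Six concentrations tested in triplicate; IC50 by probit analysis.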

[2] = organism: Cavia porcellus; test: Effect on the contractile force of spontaneously beating atria from Reserpine-treated guinea pigs as percentage variation from the control at concentration of 10E-5 M; assay type: functional
Summary of the method: (§1)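 Atria from reserpine-treated guinea pigs (reserpine 2 mg/kg ip, 48 and 24 h before death; only tyramine-unresponsive preparations used). Bath solution at 29 °C, gassed 95% O2/5% CO2, pH 7.5, resting tension […]. After 90 min equilibration, compound added cumulatively, 5 min per concentration. Isometric developed-tension amplitude or beating rate given as % variation from untreated control. Mean ± SEM, 6-10 assays.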

[3] = organism: Cavia porcellus; test: Effect on the contractile force of spontaneously beating atria from Reserpine-treated guinea pigs as percentage variation from the control at concentration of 10E-6 M; assay type: functional; summary of the method: as §1
[4] = organism: Cavia porcellus; test: Effect on the contractile force of spontaneously beating atria from Reserpine-treated guinea pigs as percentage variation from the control at concentration of 3 x 10E-4 M; assay type: functional; summary of the method: as §1
[5] = organism: Cavia porcellus; test: Effect on the contractile force of spontaneously beating atria from Reserpine-treated guinea pigs as percentage variation from the control at concentration of 3 x 10E-5 M; assay type: functional; summary of the method: as §1
[6] = organism: Cavia porcellus; test: Effect on the contractile force of spontaneously beating atria from Reserpine-treated guinea pigs as percentage variation from the control at concentration of 3 x 10E-6 M; assay type: functional; summary of the method: as §1
[7] = organism: Cavia porcellus; test: Effect on the frequency rate of spontaneously beating atria from Reserpine-treated guinea pigs as percentage variation from the control at concentration of 10E-3 M; assay type: functional; summary of the method: as §1
[8] = organism: Cavia porcellus; test: Effect on the frequency rate of spontaneously beating atria from Reserpine-treated guinea pigs as percentage variation from the control at concentration of 10E-4 M; assay type: functional; summary of the method: as §1
[9] = organism: Cavia porcellus; test: Effect on the frequency rate of spontaneously beating atria from Reserpine-treated guinea pigs as percentage variation from the control at concentration of 10E-5 M; assay type: functional; summary of the method: as §1
[10] = organism: Cavia porcellus; test: Effect on the frequency rate of spontaneously beating atria from Reserpine-treated guinea pigs as percentage variation from the control at concentration of 10E-6 M; assay type: functional; summary of the method: as §1
[11] = organism: Cavia porcellus; test: Inotropic effect in electrically driven left atrium from reserpine-treated guinea pigs at concentration of 10E-3 M; assay type: functional, Cardiac atrium
Summary of the method: (§2)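 Electrically driven left atrium from reserpine-treated guinea pigs (tyramine-unresponsive), 29 °C, pH 7.5, resting tension […], 90 min equilibration. Compound dissolved in DMSO and added cumulatively, 5 min per step. Where used, adenosine deaminase was preincubated 20 min, and basal force was taken after ADA addition. Developed tension given as % change over control. Mean ± SEM of six assays.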

[12] = organism: Cavia porcellus; test: Inotropic effect in electrically driven left atrium from reserpine-treated guinea pigs at concentration of 10E-4 M; assay type: functional, Cardiac atrium; summary of the method: as §2
[13] = organism: Cavia porcellus; test: Inotropic effect in electrically driven left atrium from reserpine-treated guinea pigs at concentration of 10E-5 M; assay type: functional, Cardiac atrium; summary of the method: as §2
[14] = organism: Cavia porcellus; test: Inotropic effect in electrically driven left atrium from reserpine-treated guinea pigs at concentration of 10E-6 M; assay type: functional, Cardiac atrium; summary of the method: as §2
[15] = organism: Cavia porcellus; test: Inotropic effect in electrically driven left atrium from reserpine-treated guinea pigs at concentration of 3 x 10E-4 M; assay type: functional, Cardiac atrium; summary of the method: as §2
[16] = organism: Cavia porcellus; test: Inotropic effect in electrically driven left atrium from reserpine-treated guinea pigs at concentration of 3 x 10E-5 M; assay type: functional, Cardiac atrium; summary of the method: as §2
[17] = organism: Cavia porcellus; test: Inotropic effect in electrically driven left atrium from reserpine-treated guinea pigs at concentration of 3 x 10E-6 M; assay type: functional, Cardiac atrium; summary of the method: as §2
[18] = organism: Cavia porcellus; test: Ionotropic Response to 8-Phenyltheophylline (10e-4 M) in Electrically driven Left atrium from Resperpine-Treated Guinea pigs at the concentration of 10E-4 M; assay type: functional, Cardiac atrium
Summary of the method: (§3)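 Electrically driven left atrium from reserpine-treated guinea pigs, 29 °C, pH 7.5. Cumulative 8-phenyltheophylline concentration-effect curves were run without or with 3 × 10^-5 to 3 × 10^-4 M test compound (DMSO). Developed tension given as % variation from control. Mean ± SEM of four assays from four experiments; Student's t-test against the 8-phenyltheophylline-only atrium.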

[19] = organism: Cavia porcellus; test: Ionotropic Response to 8-Phenyltheophylline (10e-4 M) in Electrically driven Left atrium from Resperpine-Treated Guinea pigs at the concentration of 3 x 10E-5 M; assay type: functional, Cardiac atrium; summary of the method: as §3
[20] = organism: Cavia porcellus; test: Compound was evaluated for its effect on the frequency rate of spontaneously beating atria from Reserpine-treated guinea pigs as percentage variation from the control at concentration of 3 x 10E-4 M; assay type: functional; summary of the method: as §1
[21] = organism: Cavia porcellus; test: Compound was evaluated for its effect on the frequency rate of spontaneously beating atria from Reserpine-treated guinea pigs as percentage variation from the control at concentration of 3 x 10E-5 M; assay type: functional; summary of the method: as §1
[22] = organism: Cavia porcellus; test: Compound was evaluated for its effect on the frequency rate of spontaneously beating atria from Reserpine-treated guinea pigs as percentage variation from the control at concentration of 3 x 10E-6 M; assay type: functional; summary of the method: as §1
[23] = organism: Cavia porcellus; test: Effect on the contractile force of spontaneously beating atria from Reserpine-treated guinea pigs as percentage variation from the control at concentration of 10E-3 M; assay type: functional; summary of the method: as §1
[24] = organism: Cavia porcellus; test: Effect on the contractile force of spontaneously beating atria from Reserpine treated guinea pigs as percentage variation from the control at concentration of 10E-4 M; assay type: functional; summary of the method: as §1
[25] = organism: Cavia porcellus; test: Ionotropic Response to 8-Phenyltheophylline (10E-4) in Electrically driven Left atrium from Resperpine-Treated Guinea pigs at the concentration of 3 x 10E-4 M; assay type: functional, Cardiac atrium; summary of the method: as §3
[26] = organism: Cavia porcellus; test: Ionotropic Response to 8-Phenyltheophylline (10e-5 M) in Electrically driven Left atrium from Resperpine-Treated Guinea pigs at the concentration of 10E-4 M; assay type: functional, Cardiac atrium; summary of the method: as §3
[27] = organism: Cavia porcellus; test: Ionotropic Response to 8-Phenyltheophylline (10e-5 M)in Electrically driven Left atrium from Resperpine-Treated Guinea pigs at the concentration of 3 x 10E-5 M; assay type: functional, Cardiac atrium; summary of the method: as §3
[28] = organism: Cavia porcellus; test: Ionotropic Response to 8-Phenyltheophylline (10E-5) in Electrically driven Left atrium from Resperpine-Treated Guinea pigs at the concentration of 3 x 10E-4 M; assay type: functional, Cardiac atrium; summary of the method: as §3
[29] = organism: Cavia porcellus; test: Ionotropic Response to 8-Phenyltheophylline (3 x 10E-5 M) in Electrically driven Left atrium from Resperpine-Treated Guinea pigs at the concentration of 10E-4 M; assay type: functional, Cardiac atrium
Summary of the method: (§4)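 Guinea pigs pretreated with reserpine (2 mg/kg ip) 48 and 24 h before sacrifice; atria unresponsive to tyramine (2 µg/mL) used. Left atrium electrically driven, in oxygenated salt solution (95% O2/5% CO2, pH 7.5, 29 °C), resting tension […], isometric developed tension. 90 min equilibration; test agent present while cumulative 8-phenyltheophylline curves run, 5 min per concentration; % variation from control; mean ± SEM, four assays.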

[30] = organism: Cavia porcellus; test: Ionotropic Response to 8-Phenyltheophylline (3 x 10E-5 M) in Electrically driven Left atrium from Resperpine-Treated Guinea pigs at the concentration of 3 x 10E-4 M; assay type: functional, Cardiac atrium; summary of the method: as §4
[31] = organism: Cavia porcellus; test: Ionotropic Response to 8-Phenyltheophylline (3 x 10E-5 M) in Electrically driven Left atrium from Resperpine-Treated Guinea pigs at the concentration of 3 x 10E-5 M; assay type: functional, Cardiac atrium; summary of the method: as §4
[32] = organism: Cavia porcellus; test: Ionotropic Response to 8-Phenyltheophylline (3 x 10E-6 M) in Electrically driven Left atrium from Resperpine-Treated Guinea pigs at the concentration of 10E-4 M; assay type: functional, Cardiac atrium; summary of the method: as §4
[33] = organism: Cavia porcellus; test: Ionotropic Response to 8-Phenyltheophylline (3 x 10E-6 M) in Electrically driven Left atrium from Resperpine-Treated Guinea pigs at the concentration of 3 x 10E-4 M; assay type: functional, Cardiac atrium; summary of the method: as §4
[34] = organism: Cavia porcellus; test: Ionotropic Response to 8-Phenyltheophylline (3 x 10E-6 M) in Electrically driven Left atrium from Resperpine-Treated Guinea pigs at the concentration of 3 x 10E-5 M; assay type: functional, Cardiac atrium; summary of the method: as §4
[35] = organism: Cavia porcellus; test: Ionotropic Response to 8-Phenyltheophylline in Electrically driven Left atrium from Resperpine-Treated Guinea pigs at the concentration of 10E-4 M; assay type: functional, Cardiac atrium; summary of the method: as §4
[36] = organism: Cavia porcellus; test: Ionotropic Response to 8-Phenyltheophylline in Electrically driven Left atrium from Resperpine-Treated Guinea pigs at the concentration of 3 x 10E-4 M; assay type: functional, Cardiac atrium; summary of the method: as §4
[37] = organism: Cavia porcellus; test: Ionotropic Response to 8-Phenyltheophylline in Electrically driven Left atrium from Resperpine-Treated Guinea pigs at the concentration of 3 x 10E-5 M; assay type: functional, Cardiac atrium; summary of the method: as §4

IC50 [1]: 21.3 µM
Compound: COC(=O)c1cnc(N(C)C)nc1Cc1ccccc1
Variation [2]: 8.97% | Variation [3]: 0% | Variation [4]: -55.28% | Variation [5]: -6.54% | Variation [6]: 5.83% | Variation [7]: -100% | Variation [8]: -16.06% | Variation [9]: 0% | Variation [10]: 0% | Variation [11]: -100% | Variation [12]: -14.2% | Variation [13]: 7.45% | Variation [14]: 0% | Variation [15]: -48.3% | Variation [16]: -5.21% | Variation [17]: 4.85% | Variation [18]: 19% | Variation [19]: 20.2% | Variation [20]: -55.15% | Variation [21]: -8.03% | Variation [22]: 0% | Variation [23]: -100% | Variation [24]: -13.54% | Variation [25]: -6.66% | Variation [26]: -3.33% | Variation [27]: 11% | Variation [28]: -22.2% | Variation [29]: 2.72% | Variation [30]: -11% | Variation [31]: 14.9% | Variation [32]: -4.34% | Variation [33]: -28.9% | Variation [34]: 8.79% | Variation [35]: -9.37% | Variation [36]: -33.52% | Variation [37]: -6.66%
